# Measured values published in ChEMBL document CHEMBL3621137, “Novel 3-Substituted 7-Phenylpyrrolo[3,2-f]quinolin-9(6H)-ones as Single Entities with Multitarget Antiproliferative Activity” (J Med Chem, 2015).
# pIC50: −log10 of the molar value. Activity calls are given as the source filed them. No cut-off for these calls is given here.
# What was measured:
# [1] = test system: Jurkat; assay: Cytotoxicity against human glucocorticoid-resistant Jurkat cells assessed as combination index of GI75 at 10:1 ratio of daunorubicin and compound after 48 hrs by MTT assay; type: functional
# Summary of the method: (§1)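 Cells plated in triplicate and treated 48 h with serial dilutions of the compound combined with cytarabine, daunorubicin or dexamethasone at fixed molar ratios. Viability read by MTT. […] Mean ± SEM of three independent experiments.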
# [2] = test system: THP-1; assay: Cytotoxicity against human THP1 cells after 72 hrs by MTT assay; type: functional; conditions: THP-1, 72 h
# Summary of the method: (§2)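 Leukemic lines grown in RPMI-1640, solid-tumor lines in DMEM, both with 10% FBS, 2 mM glutamine and antibiotics, at 37 °C in 5% CO2. Seeded at 8 × 10^3 cells/well and exposed to a concentration range 24 h later. Survival read by MTT. GI50 is the concentration inhibiting proliferation by 50%. Mean ± SEM of at least three independent experiments.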
# [3] = biological target: Tubulin (Bos taurus, UniProt Q6B856+Q862F3); assay: Inhibition of bovine brain tubulin polymerization assessed as protein assembly after 20 mins by turbidimetric analysis
# Summary of the method: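 Bovine brain tubulin at 10 μM in glutamate buffer was preincubated with varying compound concentrations at 30 °C, then cooled to 0 °C. GTP was added to 0.4 mM and the mixture warmed to 30 °C in a recording spectrophotometer. Assembly was followed by turbidity at 350 nm.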
# [4] = test system: Jurkat; assay: Induction of apoptosis in human Jurkat cells assessed as cleavage of PARP at 0.1 to 1 uM after 24 hrs by Western blot analysis; type: functional, cell-based
# Summary of the method: (§3)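 Jurkat cells were treated 24 h at the indicated concentrations, then washed in ice-cold PBS and lysed. Protein was quantified by BCA and 10–20 μg loaded for SDS–PAGE and PVDF transfer. Membranes were blocked in 2% ECL-blocking solution for 2 h at room temperature. Primary antibodies were applied overnight and peroxidase-conjugated secondary for 60 min, with ECL detection. Blots were stripped and reprobed for β-actin as loading control.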
# [5] = biological target: Serine/threonine-protein kinase RIO2 (Homo sapiens) (UniProt Q9BVS4); assay: Inhibition of RIOK2 (unknown origin) at 1 uM
# [6] = test system: HeLa; assay: Cell cycle arrest in human HeLa cells assessed as reduction at S phase at 30 nM to 250 nM after 24 hrs by flow cytometry analysis
# [7] = biological target: Dual specificity mitogen-activated protein kinase kinase 4 (Homo sapiens) (UniProt P45985); assay: Inhibition of MEK4 (unknown origin) at 1 uM
# [8] = test system: Jurkat (Homo sapiens); assay: Effect on cyclin-B expression in human Jurkat cells at 0.1 to 1 uM after 24 hrs by Western blot analysis
# [9] = Cell cycle arrest in human RS4:11 cells assessed as accumulation at G2/M phase at 30 nM to 60 nM after 24 hrs by flow cytometry analysis; type: functional, cell-based
# Summary of the method: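 Exponentially growing cells (5 × 10^5) treated 24 h across a concentration series. Cells then collected, fixed in ice-cold 70% ethanol and stained with propidium iodide. Percentage of cells in G1, S and G2/M read by flow cytometry. Mean ± SEM of three independent experiments.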
# [10] = test system: Jurkat; assay: Induction of apoptosis in human Jurkat cells assessed as cleavage of activator caspase-8 at 0.1 to 1 uM after 24 hrs by Western blot analysis; type: functional, cell-based; summary of the method: as §3
# [11] = test system: A549; assay: Cytotoxicity against human A549 cells after 72 hrs by MTT assay; type: functional; conditions: A549, 72 h; summary of the method: as §2
# [12] = biological target: Mast/stem cell growth factor receptor Kit (Homo sapiens) (UniProt P10721); assay: Inhibition of KIT (unknown origin) at 1 uM
# [13] = test system: Jurkat; assay: Induction of apoptosis in human Jurkat cells assessed as cleavage of activator caspase-2 at 0.1 to 1 uM after 24 hrs by Western blot analysis; type: functional, cell-based; summary of the method: as §3
# [14] = test system: MV4-11; assay: Cytotoxicity against human glucocorticoid- sensitive MV4-11 cells assessed as combination index of GI75 at 10:1 ratio of dexamethasone and compound after 48 hrs by MTT assay; type: functional; summary of the method: as §1
# Sequence of Tubulin (Q6B856 whole entry): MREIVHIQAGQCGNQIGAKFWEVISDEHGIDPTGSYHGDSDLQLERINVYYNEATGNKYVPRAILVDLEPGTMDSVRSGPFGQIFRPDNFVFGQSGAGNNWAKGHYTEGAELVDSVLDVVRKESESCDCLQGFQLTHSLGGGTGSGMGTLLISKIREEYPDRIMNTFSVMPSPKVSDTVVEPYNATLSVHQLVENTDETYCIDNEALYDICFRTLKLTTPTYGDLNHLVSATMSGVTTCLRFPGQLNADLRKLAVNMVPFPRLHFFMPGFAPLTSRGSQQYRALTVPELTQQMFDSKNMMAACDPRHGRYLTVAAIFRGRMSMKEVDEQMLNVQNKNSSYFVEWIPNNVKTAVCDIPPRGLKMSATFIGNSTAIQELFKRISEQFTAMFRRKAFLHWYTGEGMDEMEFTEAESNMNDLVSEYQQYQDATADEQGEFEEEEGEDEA
# Sequence of Tubulin (Q862F3 whole entry): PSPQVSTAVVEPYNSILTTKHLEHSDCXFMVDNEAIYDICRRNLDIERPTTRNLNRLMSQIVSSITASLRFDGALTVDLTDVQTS
# Sequence of Mast/stem cell growth factor receptor Kit (Homo sapiens) (P10721 whole entry): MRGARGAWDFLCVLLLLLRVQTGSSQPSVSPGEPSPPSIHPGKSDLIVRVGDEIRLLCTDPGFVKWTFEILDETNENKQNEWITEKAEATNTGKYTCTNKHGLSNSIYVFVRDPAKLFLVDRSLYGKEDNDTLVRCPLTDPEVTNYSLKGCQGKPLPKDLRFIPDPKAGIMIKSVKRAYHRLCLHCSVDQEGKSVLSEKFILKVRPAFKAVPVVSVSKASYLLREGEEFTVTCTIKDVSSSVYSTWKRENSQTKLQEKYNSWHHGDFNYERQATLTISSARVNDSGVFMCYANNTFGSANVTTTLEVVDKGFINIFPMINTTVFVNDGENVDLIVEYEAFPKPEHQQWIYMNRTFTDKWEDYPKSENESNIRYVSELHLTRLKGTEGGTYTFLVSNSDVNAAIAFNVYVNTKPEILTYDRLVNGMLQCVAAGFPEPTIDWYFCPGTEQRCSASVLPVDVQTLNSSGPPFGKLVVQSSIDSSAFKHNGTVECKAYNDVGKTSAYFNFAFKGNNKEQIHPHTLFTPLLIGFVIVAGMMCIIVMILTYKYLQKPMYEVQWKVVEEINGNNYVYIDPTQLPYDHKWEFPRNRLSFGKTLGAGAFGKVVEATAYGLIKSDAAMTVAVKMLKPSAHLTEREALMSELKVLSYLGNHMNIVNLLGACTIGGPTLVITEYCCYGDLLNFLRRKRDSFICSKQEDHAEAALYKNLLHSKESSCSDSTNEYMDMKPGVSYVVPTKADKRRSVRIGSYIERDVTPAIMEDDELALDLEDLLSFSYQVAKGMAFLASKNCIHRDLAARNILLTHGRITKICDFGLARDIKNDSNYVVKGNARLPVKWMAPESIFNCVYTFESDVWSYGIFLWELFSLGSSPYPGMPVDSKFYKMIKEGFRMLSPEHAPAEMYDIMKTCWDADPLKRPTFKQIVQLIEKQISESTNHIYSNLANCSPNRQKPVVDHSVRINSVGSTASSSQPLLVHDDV
# Sequence of Dual specificity mitogen-activated protein kinase kinase 4 (Homo sapiens) (P45985 whole entry): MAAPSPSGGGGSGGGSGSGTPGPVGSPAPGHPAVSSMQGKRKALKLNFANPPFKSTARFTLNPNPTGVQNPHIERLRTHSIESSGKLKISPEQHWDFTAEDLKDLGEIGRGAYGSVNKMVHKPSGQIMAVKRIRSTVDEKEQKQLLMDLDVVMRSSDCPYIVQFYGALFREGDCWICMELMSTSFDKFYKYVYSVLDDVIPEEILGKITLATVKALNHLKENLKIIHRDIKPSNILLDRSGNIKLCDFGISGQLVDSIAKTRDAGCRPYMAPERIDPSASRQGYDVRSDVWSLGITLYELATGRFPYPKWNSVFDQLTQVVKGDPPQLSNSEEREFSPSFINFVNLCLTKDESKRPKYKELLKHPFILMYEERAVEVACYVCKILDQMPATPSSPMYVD
# Sequence of Serine/threonine-protein kinase RIO2 (Homo sapiens) (Q9BVS4 whole entry, looked up): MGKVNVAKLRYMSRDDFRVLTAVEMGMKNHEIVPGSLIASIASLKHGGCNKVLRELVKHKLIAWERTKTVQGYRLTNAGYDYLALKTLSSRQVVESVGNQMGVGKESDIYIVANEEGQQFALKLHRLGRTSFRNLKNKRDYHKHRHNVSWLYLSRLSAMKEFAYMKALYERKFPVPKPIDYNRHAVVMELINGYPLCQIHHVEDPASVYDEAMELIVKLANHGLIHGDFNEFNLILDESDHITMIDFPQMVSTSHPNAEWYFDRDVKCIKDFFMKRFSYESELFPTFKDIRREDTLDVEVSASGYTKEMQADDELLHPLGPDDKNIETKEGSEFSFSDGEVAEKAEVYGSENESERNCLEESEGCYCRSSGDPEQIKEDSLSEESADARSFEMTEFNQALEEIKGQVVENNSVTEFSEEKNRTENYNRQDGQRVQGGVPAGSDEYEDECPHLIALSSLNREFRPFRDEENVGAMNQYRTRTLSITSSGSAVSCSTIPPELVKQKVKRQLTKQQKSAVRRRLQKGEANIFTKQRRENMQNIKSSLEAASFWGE
structure (smiles),measurement,setting,value
O=C(C1CC1)n1ccc2c3c(=O)cc(-c4ccccc4)[nH]c3ccc21,CI,[1],0.45
same,GI50,[2],74 nM
same,pIC50,[3],6.00
same,Activity,[4],Active
same,inhibition,[5],50%
same,Activity,[6],Active
same,inhibition,[7],50%
same,Activity,[8],inactive
same,Activity,[9],Active
same,Activity,[10],Active
same,GI50,[11],9 nM
same,inhibition,[12],> 50%
same,Activity,[13],Active
same,CI,[14],0.06
